Test results published in paper PMC5788008 (Current drug discovery technologies, 2017).
≈ marks a conversion by molar mass, not a printed value. Read-outs that look alike come from different tables or passages of the source.

Key:
E. coli MetRS = conditions: cited from earlier work
P. aeruginosa MetRS [1] = target: T1, P. aeruginosa MetRS (Pseudomonas aeruginosa, UniProt Q9HYC7)
T1 sequence (Q9HYC7 1-677): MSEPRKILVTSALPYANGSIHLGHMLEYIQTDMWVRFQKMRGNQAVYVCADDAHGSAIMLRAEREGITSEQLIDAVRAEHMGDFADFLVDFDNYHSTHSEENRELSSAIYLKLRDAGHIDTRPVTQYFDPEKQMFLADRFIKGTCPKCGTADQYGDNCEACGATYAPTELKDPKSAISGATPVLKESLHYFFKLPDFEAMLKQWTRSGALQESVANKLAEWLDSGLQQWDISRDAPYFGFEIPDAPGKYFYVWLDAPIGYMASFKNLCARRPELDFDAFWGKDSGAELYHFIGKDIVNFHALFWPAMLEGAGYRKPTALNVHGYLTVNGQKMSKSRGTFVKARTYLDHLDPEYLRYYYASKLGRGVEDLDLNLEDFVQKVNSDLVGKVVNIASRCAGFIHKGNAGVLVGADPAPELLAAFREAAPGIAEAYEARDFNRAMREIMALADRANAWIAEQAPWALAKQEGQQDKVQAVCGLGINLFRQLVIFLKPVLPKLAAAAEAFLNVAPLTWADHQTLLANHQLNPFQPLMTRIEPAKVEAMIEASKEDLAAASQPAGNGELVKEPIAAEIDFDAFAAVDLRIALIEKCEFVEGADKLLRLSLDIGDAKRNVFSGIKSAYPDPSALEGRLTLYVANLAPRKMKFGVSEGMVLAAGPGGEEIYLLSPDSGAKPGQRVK

[2] = test system: P. aeruginosa (hypersensitive); assay: MIC, broth microdilution; format: cell-based, Pseudomonas aeruginosa; conditions: P. aeruginosa hypersensitive strain (ATCC 35151)
Summary of the method: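 Broth microdilution per CLSI guideline M7-A7, read as MIC in μg/ml. Hypersensitive strain ATCC 35151 was a gift. Compound stocks were 10 mM in DMSO. Three separate sets of assays were run. MIC QC and culture purity were checked with antibiotics specific to each strain, using Etest QC ranges.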

S. aureus (ATCC 29213) = assay: MIC, broth microdilution; format: cell-based, Staphylococcus aureus
S. aureus = assay: Time-kill study; format: cell-based, Staphylococcus aureus; conditions: 4×MIC
Summary of the method: (§1)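 Time-kill following CLSI document M26-A. Growth media were Haemophilus Test Broth and Trypticase Soy Broth. Cultures with compound were sampled at 0, 2, 4, 6 and 24 h and plated for CFU counts. Controls had no compound but an equal amount of DMSO.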

H. influenzae = assay: Time-kill study; format: cell-based, Haemophilus influenzae; conditions: 4×MIC
Summary of the method: as §1

[3] = test system: H. influenzae (ATCC 49766); assay: MIC, broth microdilution; format: cell-based, Haemophilus influenzae
E. faecalis (ATCC 29212) = assay: MIC, broth microdilution; format: cell-based, Enterococcus faecalis
P. aeruginosa MetRS [4] = target: T1, P. aeruginosa MetRS; assay: tRNA aminoacylation assay in SPA format; format: biochemical
P. aeruginosa MetRS [5] = target: T1, P. aeruginosa MetRS; assay: Binding mode; format: biochemical; conditions: for competition with methionine for binding MetRS: 25-300 μM methionine, 2.5 mM ATP; for competition with ATP for binding MetRS: 25-1000 μM ATP, 75 μM methionine
[6] = test system: human embryonic kidney 293 cells (HEK-293); assay: MTT cytotoxicity assay; format: cell-based
[7] = substrate: CSCC[C@H](N)C(=O)O; assay: purified protein, by the assay type; conditions: other: substrate methionine, ATP 2 mM; pH 7.5; 37.0 °C
[8] = substrate: Nc1ncnc2c1ncn2[C@@H]1O[C@H](COP(=O)(O)OP(=O)(O)OP(=O)(O)O)[C@@H](O)[C@H]1O; assay: purified protein, by the assay type; conditions: other: substrate ATP, methionine 2 mM; pH 7.5; 37.0 °C

Nc1ncnc2c1ncn2[C@@H]1O[C@H](COP(=O)(O)OP(=O)(O)OP(=O)(O)O)[C@@H](O)[C@H]1O [ATP, Adenosine triphosphate]
Km (E. coli MetRS; E. coli MetRS with ATP): 528 µM | kcat (E. coli MetRS; E. coli MetRS with ATP): 74 µM | kcat (P. aeruginosa MetRS [1]; substrate ATP): 24.2 s⁻¹

CC1(C)C=Cc2c(c3c(c4c(=O)c(-c5ccc(O)c(O)c5)coc24)OC(C)(C)CC3)O1 [Isopomiferin, isopomiferin]
MIC [2]: 16 µg/mL (≈ 38.1 µM) | MIC (S. aureus (ATCC 29213)): 32 µg/mL (≈ 76.1 µM) | mode of inhibition (time-kill) (S. aureus; 0-24 h): bactericidal | CFUs in time-kill (S. aureus; first six hours of growth): no CFUs were observed | mode of inhibition (time-kill) (H. influenzae; 0-24 h): bacteriostatic | decrease of colony forming units compared to the control (H. influenzae; during 24 h): 2 to 5 log10 CFU | MIC [3]: Moderate activity | MIC (E. faecalis (ATCC 29212)): 32 µg/mL (≈ 76.1 µM) | IC50 (P. aeruginosa MetRS [4]; aminoacylation, 0.1 μM MetRS, compound 200 to 0.4 μM): 70 µM | competition with methionine for binding MetRS (P. aeruginosa MetRS [5]): not observed to compete | competition with methionine for binding MetRS (P. aeruginosa MetRS [5]; listed as BM01C11): did not compete | competition with ATP for binding MetRS (P. aeruginosa MetRS [5]): not observed to compete | competition with ATP for binding MetRS (P. aeruginosa MetRS [5]; listed as BM01C11): did not compete | form of inhibition (P. aeruginosa MetRS [5]; IC50 constant as ATP or methionine increased): non-competitive | CC50 relative to that of staurosporine [6]: 10,000 fold

CSCC[C@H](N)C(=O)O [Methionine]
Km (E. coli MetRS; E. coli MetRS with methionine): 21 µM | kcat (E. coli MetRS; E. coli MetRS with methionine): 74 µM | kcat (P. aeruginosa MetRS [1]; substrate methionine): 37.2 s⁻¹

O=c1cc(-c2cc(O)c(O)c(O)c2)oc2cc(O)cc(O)c12 [hieracin]
IC50 (P. aeruginosa MetRS [4]): 8.3 µM

B1: P. aeruginosa MetRS (Pseudomonas aeruginosa PAO1) (protein)
chain: MSEPRKILVTSALPYANGSIHLGHMLEYIQTDMWVRFQKMRGNQAVYVCADDAHGSAIMLRAEREGITSEQLIDAVRAEHMGDFADFLVDFDNYHSTHSEENRELSSAIYLKLRDAGHIDTRPVTQYFDPEKQMFLADRFIKGTCPKCGTADQYGDNCEACGATYAPTELKDPKSAISGATPVLKESLHYFFKLPDFEAMLKQWTRSGALQESVANKLAEWLDSGLQQWDISRDAPYFGFEIPDAPGKYFYVWLDAPIGYMASFKNLCARRPELDFDAFWGKDSGAELYHFIGKDIVNFHALFWPAMLEGAGYRKPTALNVHGYLTVNGQKMSKSRGTFVKARTYLDHLDPEYLRYYYASKLGRGVEDLDLNLEDFVQKVNSDLVGKVVNIASRCAGFIHKGNAGVLVGADPAPELLAAFREAAPGIAEAYEARDFNRAMREIMALADRANAWIAEQAPWALAKQEGQQDKVQAVCGLGINLFRQLVIFLKPVLPKLAAAAEAFLNVAPLTWADHQTLLANHQLNPFQPLMTRIEPAKVEAMIEASKEDLAAASQPAGNGELVKEPIAAEIDFDAFAAVDLRIALIEKCEFVEGADKLLRLSLDIGDAKRNVFSGIKSAYPDPSALEGRLTLYVANLAPRKMKFGVSEGMVLAAGPGGEEIYLLSPDSGAKPGQRVK
Km [7]: 35 µM | kcat [7]: 37.2 s⁻¹ | kcat/Km [7]: 1.1 µM/s | Km [8]: 515 µM | kcat [8]: 24.2 s⁻¹ | kcat/Km [8]: 0.05 µM/s
